Variants at the floor of the assay were thinned out.
B1: tRNA (parent)
chain: GUUCCGUUGGCGUAAUGGUAACGCGUCUCCCUCCUAAGGAGAAGACUGCGGGUUCGAGUCCCGUACGGAACG

Variants of: B1
Experiment: yeast fitness relative to wild type (ratio to wild type); higher = fitter; tRNA-Arg(CCU), competitive growth, 37 C, YPD
In short: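 Variants of the tRNA-Arg(CCU) gene were chemically synthesised with a 3% per-site mutation rate across 69 sites and placed at the native genomic locus in Saccharomyces cerevisiae. Six parallel replicates of the pooled strains were competed in YPD at 37°C for 24 hours, and gene amplicons from the start and end populations were read by 100-nucleotide paired-end sequencing. Darwinian fitness relative to wild type was derived from changes in genotype frequencies. Genotypes required ≥ 100 starting reads, and estimates < 0.5 were set to 0.5.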

| Variant | yeast fitness |
| --- | --- |
| GUUCCGUUGGCGUAAUGGUAACGCGUCUCCCUCCUAAGGAGAAGACUGCGGGUUAGAGUCCCGUACCGAACG [C55A G67C] | 0.686 |
| GUUCCGUUGGCGUAAUGGUAACGCGUCUCCCUCCUAAGGAGAAGACUGCGGGUUAGAGUCCCGUACGAAACG [C55A G68A] | 0.674 |
| GUUCCGUUGGCGUAAUGGUAACGCGUCUCCCUCCUAAGGAGAAGACUGCGGGUUAGAGUCCCGUACGUUACG [C55A G68U A69U] | ≤ 0.5 |
| GUUCCGUUGGCGUAAUGGUAACGCGUCUCCCUCCUAAGGAGAAGACUGCGGGUUAGAGACCCGUACGGAACG [C55A U59A] | 0.513 |
| GUUCCGUUGGCGUAAUGGUAACGCGUCUCCCUCCUAAGGAGAAGACUGCGGGUUGGAGUCCCGUACGGAACG [C55G] | 0.695 |
| GUUCCGUUGGCGUAAUGGUAACGCGUCUCCCUCCUAAGGAGAAGACUGCGGGUUGGCGUCCCGUACGGAACG [C55G A57C] | 0.713 |
| GUUCCGUUGGCGUAAUGGUAACGCGUCUCCCUCCUAAGGAGAAGACUGCGGGUUGGGGUCCCGUACGGAACG [C55G A57G] | 0.638 |
| GUUCCGUUGGCGUAAUGGUAACGCGUCUCCCUCCUAAGGAGAAGACUGCGGGUUGGUGUCCCGUCCGGAACG [C55G A57U A65C] | ≤ 0.5 |
| GUUCCGUUGGCGUAAUGGUAACGCGUCUCCCUCCUAAGGAGAAGACUGCGGGUUGGUGUCCUGUAUGGAACG [C55G A57U C62U C66U] | ≤ 0.5 |
| GUUCCGUUGGCGUAAUGGUAACGCGUCUCCCUCCUAAGGAGAAGACUGCGGGUUGGAGUCCCGUCCGGAACG [C55G A65C] | 0.529 |
| GUUCCGUUGGCGUAAUGGUAACGCGUCUCCCUCCUAAGGAGAAGACUGCGGGUUGGAGUCCCGUGCGGAACG [C55G A65G] | 0.528 |
| GUUCCGUUGGCGUAAUGGUAACGCGUCUCCCUCCUAAGGAGAAGACUGCGGGUUGGAGUCCCGUUCGGAACG [C55G A65U] | 0.692 |
| GUUCCGUUGGCGUAAUGGUAACGCGUCUCCCUCCUAAGGAGAAGACUGCGGGUUGGAGUCCCGUACGGAGCG [C55G A70G] | 0.673 |
| GUUCCGUUGGCGUAAUGGUAACGCGUCUCCCUCCUAAGGAGAAGACUGCGGGUUGGAGUACAGUACGAUACG [C55G C60A C62A G68A A69U] | ≤ 0.5 |
| GUUCCGUUGGCGUAAUGGUAACGCGUCUCCCUCCUAAGGAGAAGACUGCGGGUUGGAGUACCGUAAGGAACG [C55G C60A C66A] | ≤ 0.5 |
| GUUCCGUUGGCGUAAUGGUAACGCGUCUCCCUCCUAAGGAGAAGACUGCGGGUUGGAGUGCCGUAUGGAACG [C55G C60G C66U] | ≤ 0.5 |
| GUUCCGUUGGCGUAAUGGUAACGCGUCUCCCUCCUAAGGAGAAGACUGCGGGUUGGAGUUCCGUACGGAACG [C55G C60U] | ≤ 0.5 |
| GUUCCGUUGGCGUAAUGGUAACGCGUCUCCCUCCUAAGGAGAAGACUGCGGGUUGGAGUUCCGUACGCAACG [C55G C60U G68C] | ≤ 0.5 |
| GUUCCGUUGGCGUAAUGGUAACGCGUCUCCCUCCUAAGGAGAAGACUGCGGGUUGGAGUCGCGUACGGAACG [C55G C61G] | ≤ 0.5 |

| Variant | yeast fitness |
| --- | --- |
| GUUCCGUUGGCGUAAUGGUAACGCGUCUCCCUCCUAAGGAGAAGACUGCGGGUUGGAGUCCUGUACGGAACG [C55G C62U] | 0.626 |
| GUUCCGUUGGCGUAAUGGUAACGCGUCUCCCUCCUAAGGAGAAGACUGCGGGUUGGAGUCCCGUAAGGAACG [C55G C66A] | 0.546 |
| GUUCCGUUGGCGUAAUGGUAACGCGUCUCCCUCCUAAGGAGAAGACUGCGGGUUGGAGUCCCGUAUGGAACG [C55G C66U] | 0.585 |
| GUUCCGUUGGCGUAAUGGUAACGCGUCUCCCUCCUAAGGAGAAGACUGCGGGUUGGAGUCCCGUAUGGCACG [C55G C66U A69C] | ≤ 0.5 |
| GUUCCGUUGGCGUAAUGGUAACGCGUCUCCCUCCUAAGGAGAAGACUGCGGGUUGAAGUCUCGUACGGAACG [C55G G56A C61U] | ≤ 0.5 |
| GUUCCGUUGGCGUAAUGGUAACGCGUCUCCCUCCUAAGGAGAAGACUGCGGGUUGGAGUCCCCUACCGAACG [C55G G63C G67C] | 0.532 |
| GUUCCGUUGGCGUAAUGGUAACGCGUCUCCCUCCUAAGGAGAAGACUGCGGGUUGGAGUCCCGUACGAAACG [C55G G68A] | 0.604 |
| GUUCCGUUGGCGUAAUGGUAACGCGUCUCCCUCCUAAGGAGAAGACUGCGGGUUGGAGACCCAUACGGAACG [C55G U59A G63A] | 0.673 |
| GUUCCGUUGGCGUAAUGGUAACGCGUCUCCCUCCUAAGGAGAAGACUGCGGGUUGGAGGCCCGUACGGAACG [C55G U59G] | 0.566 |
| GUUCCGUUGGCGUAAUGGUAACGCGUCUCCCUCCUAAGGAGAAGACUGCGGGUUGGAGUCCCGCACGGAACG [C55G U64C] | 0.679 |
| GUUCCGUUGGCGUAAUGGUAACGCGUCUCCCUCCUAAGGAGAAGACUGCGGGUUUGAGUCCCGUACGGAACG [C55U] | 0.721 |
| GUUCCGUUGGCGUAAUGGUAACGCGUCUCCCUCCUAAGGAGAAGACUGCGGGUUUGCGUCCCGUACGGAACG [C55U A57C] | 0.584 |
| GUUCCGUUGGCGUAAUGGUAACGCGUCUCCCUCCUAAGGAGAAGACUGCGGGUUUGGGUCCCGUACGGAACG [C55U A57G] | 0.747 |
| GUUCCGUUGGCGUAAUGGUAACGCGUCUCCCUCCUAAGGAGAAGACUGCGGGUUUGAGUCCCGUCCGGAACG [C55U A65C] | 0.754 |
| GUUCCGUUGGCGUAAUGGUAACGCGUCUCCCUCCUAAGGAGAAGACUGCGGGUUUGAGUCCCGUGCGGAACG [C55U A65G] | 0.623 |
| GUUCCGUUGGCGUAAUGGUAACGCGUCUCCCUCCUAAGGAGAAGACUGCGGGUUUGAGUCCCGUACGGGACG [C55U A69G] | 0.802 |
| GUUCCGUUGGCGUAAUGGUAACGCGUCUCCCUCCUAAGGAGAAGACUGCGGGUUUGAGUCCCGUACGGUACG [C55U A69U] | 0.684 |
| GUUCCGUUGGCGUAAUGGUAACGCGUCUCCCUCCUAAGGAGAAGACUGCGGGUUUGAGUCCCGUACGGACCG [C55U A70C] | 0.938 |

— the RNAGym collection of RNA variant scans (doi:10.1126/science.aae0568)
